PubChem BioAssay
The source made the active and inactive calls.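 How the source made its calls, unless noted: active means visually confirmed hit in the image check and inhibition above 20%; inconclusive means visually confirmed hit but inhibition not above 20%; inactive means no visual hit in the image check.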

Assays:
[1] = inhibitors of TNFa-induced NFkB p65 translocation, primary screen, imaging, HUVEC, MLSMR starter and 10KST1 sets (AID 438;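 active means inhibition above 20% together with a positive visual image hit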;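 further: compound added about 3h40 before a 20 min TNFalpha stimulation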;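 on inhibition: signal is the nuclear over cytoplasmic p65 intensity ratio per well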); conditions: HUVEC TNFa-induced p65 nuclear translocation; cell count: measured here: nuclei count (cytotoxicity indicator), at 2.08 µM; inhibition: at 2 µM, stronger effect = higher value, 0% TNFa-plus-vehicle, 100% no-TNFa wells
[2] = reduction of polyQ htt aggregates in cells – imaging, exon1htt(103Q)mCFP cells, high-content imaging, primary screen (AID 483;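 active means visual image review flags a hit and inhibition of aggregation exceeds 20%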;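 further: compound exposure lasted 3 days before fixation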;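 on nuclei count: percent of the per-plate median nuclei count of sample wells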); conditions: exon1htt(103Q)mCFP cell line, aggregate imaging, at 2 µM; inhibition of aggregation: stronger effect = higher value; nuclei count: measured here: cell count, toxicity
[3] = endothelial E-selectin expression blockers – imaging, HUVEC, immunofluorescence, MLSMR starter and 10KST1 sets, primary screen (AID 487); conditions: HUVEC TNFalpha-induced E-selectin immunofluorescence imaging, at 2 µM; inhibition: stronger effect = higher value; nuclei count: measured here: cell number, toxicity;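 on inhibition: signal is fraction of cell area covered by stained E-selectin grains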;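 on nuclei count: 100% = median nuclei count of all wells on the same plate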
[4] = target: Voltage-gated potassium channel subunit beta-2 (Rattus norvegicus) (UniProt P62483); test: inhibitors of rat Kvbeta2 reductase activity – biochemical, NADPH fluorescence, primary screen (AID 622;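 active means fluorescence slope higher than the sample average by over 3 SD, cut at about -0.22 in these data, passing the limit was not always enough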;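 further: slope of raw intensity against log time taken from 70 to 1610 s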); conditions: recombinant KvBeta, 4-cyanobenzaldehyde reduction, at 10 µM, stronger effect = higher value
Sequence of Voltage-gated potassium channel subunit beta-2 (Rattus norvegicus) (P62483 whole entry, looked up): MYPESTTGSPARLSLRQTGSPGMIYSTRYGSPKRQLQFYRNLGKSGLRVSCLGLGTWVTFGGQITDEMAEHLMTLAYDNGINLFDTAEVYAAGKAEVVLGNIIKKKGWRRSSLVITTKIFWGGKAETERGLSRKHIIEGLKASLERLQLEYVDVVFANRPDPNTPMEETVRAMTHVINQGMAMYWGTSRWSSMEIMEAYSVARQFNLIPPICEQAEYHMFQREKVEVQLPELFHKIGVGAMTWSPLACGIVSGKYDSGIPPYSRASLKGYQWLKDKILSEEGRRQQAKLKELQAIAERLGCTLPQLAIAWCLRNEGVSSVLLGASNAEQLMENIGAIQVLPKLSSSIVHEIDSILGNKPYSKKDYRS

[5] = target: Voltage-gated potassium channel subunit beta-2 (Rattus norvegicus) (UniProt P62483); test: enhancers of rat Kvbeta2 NADPH turnover – biochemical, NADPH fluorescence, primary screen (AID 623;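 active means NADPH fluorescence slope more negative than the mean of all samples by about 3 SD, 99.7% confidence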;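 further: fluorescence intensity change per second fitted from 20 to 320 s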); conditions: Recombinant KvBeta, NADPH fluorescence decrease slope, 10 min; at 10 µM; stronger effect = lower value
[6] = target: Muscarinic acetylcholine receptor M4 (Homo sapiens) (UniProt P08173); test: M4-linked GIRK flux change, two-sided – cell-based, HEK293 M4/GIRK, thallium flux, BTC-AM, M4 allosteric agonist project, primary screen (AID 625;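 active means fluorescence slope after compound addition differing from the mean of all tested samples at 99.7% confidence, mostly higher but some lower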;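 further: thallium influx through GIRK channels coupled to M4 in HEK293 cells with BTC-AM dye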); conditions: at 10 µM, actives lie on both sides
Sequence of Muscarinic acetylcholine receptor M4 (Homo sapiens) (P08173 whole entry, looked up): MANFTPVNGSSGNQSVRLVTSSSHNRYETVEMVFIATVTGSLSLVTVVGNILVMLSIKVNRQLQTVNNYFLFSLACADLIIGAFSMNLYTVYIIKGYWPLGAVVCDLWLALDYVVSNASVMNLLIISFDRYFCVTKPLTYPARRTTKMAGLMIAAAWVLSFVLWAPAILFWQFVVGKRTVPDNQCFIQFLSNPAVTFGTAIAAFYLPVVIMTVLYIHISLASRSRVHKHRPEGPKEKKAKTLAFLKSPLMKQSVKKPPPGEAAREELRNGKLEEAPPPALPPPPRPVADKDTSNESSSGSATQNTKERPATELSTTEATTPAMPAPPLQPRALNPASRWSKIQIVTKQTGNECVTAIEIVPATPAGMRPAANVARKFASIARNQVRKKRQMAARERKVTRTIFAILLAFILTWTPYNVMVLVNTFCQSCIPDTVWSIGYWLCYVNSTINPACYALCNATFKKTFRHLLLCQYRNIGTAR
Method in brief: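 Assay system: HEK293 cells with M4 receptor and GIRK channels / Controls: carbachol and DMSO controls / Schedule: 1 h dye loading, 2 min kinetic read / Technique: kinetic fluorescence with BTC-AM dye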

[7] = blockers of RIG-like receptor reporter activation – cell-based, Sendai virus stimulus, luciferase, 10K MLSCN set, TLR/RLR signaling modifier project, primary screen (AID 602276;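 active means inhibition at or above 50% at 10 µM; inactive means inhibition below 50%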;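 further: firefly luciferase from ISG56 promoter only with Renilla not read in this screen; 0% = Sendai virus plus DMSO and 100% = medium plus DMSO without virus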); conditions: HEK293 RL24 IRF3 luciferase reporter, at 10 µM, stronger effect = higher value
[8] = TLR3 IRF3 reporter activation blockers – cell-based, poly I:C stimulus, luciferase, 10K MLSCN set, primary screen (AID 602277;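 active means inhibition of the reporter signal at or above 50%; inactive means inhibition below 50%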); conditions: HEK293-TLR3 RL24 IRF3 luciferase reporter, at 10 µM, stronger effect = higher value

SMILES | cell count [1] | inhibition [1] | inhibition of aggregation [2] | nuclei count [2] | inhibition [3] | nuclei count [3] | fluorescence slope [4] | NADPH fluorescence slope [5] | fluorescence slope [6] | inhibition [7] | inhibition [8]
CS(=O)(=O)Nc1ccc(C(=O)NCc2ccc3c(c2)OCO3)cc1 | 409 | -5.7% (inactive) | 16.6% (inactive) | 66.5% | -42.6% (inactive) | 108% | -0.472 (inactive) | -1.7e-05 (inactive) | 0.00561 (inactive) | 9.26% (inactive) | 4.21% (inactive)
CCOc1ccc(N(C)S(=O)(=O)c2ccc3[nH]cc(C(=O)NCC4CCCO4)c(=O)c3c2)cc1 (stereo not given) | 313 | 3.3% (inactive) | -9.8% (inactive) | 67.5% | 4% (inactive) | 96.5% | -0.567 (inactive) | -4.5e-05 (inactive) | 0.00944 (inactive) | 1.36% (inactive) | 23% (inactive)
COC(=O)c1ccc(CSc2nc3ccccc3c(=O)n2Cc2ccco2)o1 | 414 | 2.6% (inactive) | -12.9% (inactive) | 111% | 1.8% (inactive) | 114% | -0.563 (inactive) | -1.4e-05 (inactive) | 0.00748 (inactive) | 6.37% (inactive) | -5.19% (inactive)
COc1cccc(OC)c1C(=O)Nc1cccc(C(C)=O)c1 | 734 | -11.6% (inactive) | 19.3% (inactive) | 95.5% | 15.5% (inactive) | 104% | -0.53 (inactive) | -1.1e-05 (inactive) | 0.00451 (inactive) | 12.1% (inactive) | 27.4% (inactive)
FC(F)(F)c1cc(-c2ccco2)nc(-n2nnc3ccccc32)n1 | 529 | -6.9% (inactive) | -8.6% (inactive) | 109% | -12% (inactive) | 101% | -0.562 (inactive) | 1.3e-05 (inactive) | 0.00724 (inactive) | 15.2% (inactive) | 22.4% (inactive)
CCCN(CCC)S(=O)(=O)c1ccc(C(=O)Nc2nnc(-c3cccc(OC)c3)o2)cc1 | 345 | 1.4% (inactive) | 13.6% (inactive) | 92.5% | 38.1% (inactive) | 107% | -0.5 (inactive) | -0.000148 (inactive) | 0.0064 (inactive) | 27.3% (inactive) | 23.2% (inactive)
Cc1ccc(C(=O)CCC2CCCC2=O)cc1 (stereo not given) | 718 | -21.6% (inactive) | -2.7% (inactive) | 86.9% | 22.6% (inactive) | 97.8% | -0.263 (inactive) | -3.8e-05 (inactive) | 0.00558 (inactive) | -20.4% (inactive) | -124% (inactive)
CCOC(=O)CC(NS(=O)(=O)c1ccc(NC(C)=O)cc1)c1ccc(OCC)cc1 (stereo not given) | 376 | 9.9% (inactive) | -7.9% (inactive) | 95.7% | -101% (inactive) | 126% | -0.588 (inactive) | 3.6e-06 (inactive) | 0.00588 (inactive) | 14% (inactive) | 17.3% (inactive)
COc1ccc(Cl)cc1Nc1nc(C)cc(=O)[nH]1 | 271 | -3.7% (inactive) | 10% (inactive) | 61.7% | 39.6% (inactive) | 44% | -0.562 (inactive) | -2.9e-05 (inactive) | 0.00528 (inactive) | 16% (inactive) | 19.5% (inactive)
CCOc1cc(C2C(C(=O)OC(C)C)=C(C)N=C3SCCC(=O)N32)ccc1OC(C)=O (stereo not given) | 284 | 5.8% (inactive) | 8.8% (inactive) | 105% | 1.9% (inactive) | 105% | -0.42 (inactive) | -0.000412 (inactive) | 0.00512 (inactive) | 11.7% (inactive) | 24% (inactive)
Cc1cccc(C)c1OCC(=O)Nc1cccc(NC(=O)c2ccco2)c1 | 464 | -9.5% (inactive) | 23.3% (inactive) | 87.7% | -10.3% (inactive) | 96.3% | -0.447 (inactive) | 5.1e-06 (inactive) | 0.00569 (inactive) | 13.3% (inactive) | 9.13% (inactive)
CCOc1ccc(OCC)c(NC(=O)C2CCN(S(=O)(=O)c3cnc[nH]3)CC2)c1 | 377 | -1.3% (inactive) | -15.6% (inactive) | 101% | 22.9% (inactive) | 80.4% | -0.572 (inactive) | -2.9e-05 (inactive) | 0.00665 (inactive) | 4.79% (inactive) | 10.8% (inactive)
c1nc(NCC2CCCO2)c2[nH]cnc2n1 (stereo not given) | 349 | -12.5% (inactive) | 12.3% (inactive) | 90.8% | -27.3% (inactive) | 118% | -0.483 (inactive) | 1.9e-05 (inactive) | 0.00434 (inactive) | 13.9% (inactive) | 16.7% (inactive)
CCCOc1cc(C)c(S(=O)(=O)N2CCN(C)CC2)cc1C | 443 | 10.6% (inactive) | 12.8% (inactive) | 100% | -11.9% (inactive) | 96.1% | -0.57 (inactive) | -3.7e-05 (inactive) | 0.00349 (inactive) | 7.65% (inactive) | 10.4% (inactive)
Cc1cccc(N(C)C(=O)c2coc(=O)c3ccccc23)c1 | 199 | -0.8% (inactive) | -9.3% (inactive) | 105% | -1.9% (inactive) | 104% | -0.563 (inactive) | 1.4e-05 (inactive) | 0.00467 (inactive) | 14.1% (inactive) | 26.6% (inactive)
CC(=O)c1cc(-c2ccccc2)n(CC(=O)N2CCC(N3CCCCC3)CC2)c1C | 263 | 7.9% (inactive) | -0.7% (inactive) | 96.8% | -37.4% (inactive) | 115% | -0.545 (inactive) | -3.5e-05 (inactive) | 0.00662 (inactive) | 14.8% (inactive) | 30.7% (inactive)
CCOc1ccc(OCc2ccc(C(=O)Nc3cccc(C)n3)o2)cc1 | 731 | -4.2% (inactive) | -3.4% (inactive) | 114% | -43.1% (inactive) | 117% | -0.557 (inactive) | -6.3e-05 (inactive) | 0.00558 (inactive) | -27% (inactive) | -74% (inactive)
O=C(COc1ncnc2ccccc12)NCc1ccc2c(c1)OCO2 | 345 | -1.6% (inactive) | -8.2% (inactive) | 101% | -38.6% (inactive) | 105% | -0.584 (inactive) | -5e-06 (inactive) | 0.00352 (inactive) | 15.1% (inactive) | 16.2% (inactive)
CCCC(=O)Nc1ccccc1NC(=O)CN(C)S(=O)(=O)c1ccc(C)cc1 | 182 | -6.3% (inactive) | -6.6% (inactive) | 81.6% | 20.2% (inactive) | 83.4% | -0.56 (inactive) | -3e-05 (inactive) | 0.00633 (inactive) | 1.42% (inactive) | 11.1% (inactive)
CC(C)c1ccc(S(=O)(=O)N2CCN(C(=O)c3cccc(F)c3)CC2)cc1 | 363 | 4.2% (inactive) | 17% (inactive) | 100% | -70.8% (inactive) | 118% | -0.525 (inactive) | 0.000166 (inactive) | 0.00667 (inactive) | 14.9% (inactive) | 17% (inactive)
COc1ccc(C(=O)Nn2c(SCC(=O)NCC3CCCO3)nc3ccccc3c2=O)cc1 (stereo not given) | 512 | -3.6% (inactive) | 13.2% (inactive) | 103% | -60.6% (inactive) | 106% | -0.511 (inactive) | -6.1e-05 (inactive) | 0.00522 (inactive) | 15.1% (inactive) | 49.1% (inactive)
COc1ccc(-n2c(SCCC(=O)O)nnc2-c2ccncc2)cc1 | 359 | -6.2% (inactive) | -2.3% (inactive) | 98.2% | -27.4% (inactive) | 127% | -0.56 (inactive) | 4e-06 (inactive) | 0.00569 (inactive) | 18% (inactive) | 36.6% (inactive)
CCCCCCn1c(SCCCC)nc2c1c(=O)[nH]c(=O)n2C | 384 | -8% (inactive) | -12.5% (inactive) | 101% | -10.4% (inactive) | 104% | -0.543 (inactive) | -3.9e-05 (inactive) | 0.00572 (inactive) | 0.691% (inactive) | 10.6% (inactive)
CCSc1oc(-c2ccco2)nc1S(=O)(=O)c1ccccc1 | 584 | -7.9% (inactive) | -18% (inactive) | 107% | 4.3% (inactive) | 105% | -0.316 (inactive) | -2.1e-05 (inactive) | 0.00508 (inactive) | -7.74% (inactive) | -0.253% (inactive)
COc1ccccc1N1CCN(C(=O)c2ccc(CS(=O)(=O)c3ccccc3OC)o2)CC1 | 550 | -12.7% (inactive) | -6.3% (inactive) | 110% | -68.7% (inactive) | 113% | -0.478 (inactive) | 3.4e-05 (inactive) | 0.00677 (inactive) | 6.55% (inactive) | 15.7% (inactive)
